Measured values: ChEMBL document CHEMBL4011607 (J Med Chem, 2017)

Columns and labels:
[1] = (§1) Clearance in rat at 0.5 mg/kg, iv; assay type: ADME, organism-based; conditions: in vivo
How it was run: (§2)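 Rats received 0.5 mg/kg iv as a solution in DMSO. Clearance, half-life and Vdss are taken from the plasma profile. Unbound clearance is total clearance divided by plasma fraction unbound.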

[2] = tested on: Rattus norvegicus; test: Unbound clearance in rat at 0.5 mg/kg, iv; assay type: ADME, organism-based; conditions: in vivo
How it was run: as §2

[3] = (§3) Clearance in dog at […], iv; assay type: ADME, organism-based, Canis lupus familiaris; conditions: in vivo; note: dose 0.25 mg/kg
[4] = tested on: Canis familiaris; test: Unbound clearance in dog at […], iv; assay type: ADME, organism-based, Canis lupus familiaris; conditions: in vivo; note: dose 0.25 mg/kg
[5] = (§4) Volume of distribution at steady state in rat at 0.5 mg/kg, iv; assay type: ADME, organism-based; conditions: in vivo, read-out: Vdss
How it was run: as §2

[6] = (§5) Volume of distribution at steady state in dog at […], iv; assay type: ADME, organism-based, Canis lupus familiaris; conditions: in vivo, read-out: Vdss; note: dose 0.25 mg/kg
[7] = (§6) Half life in rat at 0.5 mg/kg, iv; assay type: ADME, organism-based; conditions: in vivo
How it was run: as §2

[8] = (§7) Half life in dog at […], iv; assay type: ADME, organism-based, Canis lupus familiaris; conditions: in vivo; note: dose 0.25 mg/kg
[9] = Intrinsic clearance in rat liver microsomes at 1 uM after 40 mins by LC-MS/MS assay; assay type: ADME, microsome; conditions: read-out: CLH
[10] = Intrinsic clearance in dog liver microsomes at 1 uM after 40 mins by LC-MS/MS assay; assay type: ADME, Canis lupus familiaris, microsome; conditions: read-out: CLH
[11] = Intrinsic clearance in human liver microsomes at 1 uM after 40 mins by LC-MS/MS assay; assay type: ADME, microsome; conditions: read-out: CLH
[12] = tested on: Plasma; test: Plasma concentration in po dosed capsaicin-induced nociception pain C57BL/6 mouse model administered 4 hrs prior to capsaicin challenge; assay type: ADME, organism-based; conditions: in vivo
[13] = Oral bioavailability in rat at 10 mg/kg; assay type: ADME, organism-based; conditions: in vivo
How it was run: (§8)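 Single oral dose in solution in 1% Tween 80/2.0% HPMC, 97% water, pH 10 with KOH; rat 10 mg/kg, dog 2 mg/kg. Plasma profile gives AUC, tmax and %F.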

[14] = (§9) Oral bioavailability in dog at 2 mg/kg; assay type: ADME, organism-based, Canis lupus familiaris; conditions: in vivo
How it was run: as §8

[15] = Chemical stability of compound in 1N NaOH assessed as amide bond hydrolysis at room temperature; assay type: physicochemical
[16] = tested on: Rattus norvegicus; test: as §1; assay type: ADME, organism-based; conditions: in vivo
How it was run: as §2

[17] = tested on: Canis familiaris; test: as §3; assay type: ADME, organism-based, Canis lupus familiaris; conditions: in vivo
[18] = tested on: Rattus norvegicus; test: as §4; assay type: ADME, organism-based; conditions: in vivo
How it was run: as §2

[19] = tested on: Canis familiaris; test: as §5; assay type: ADME, organism-based, Canis lupus familiaris; conditions: in vivo
[20] = tested on: Rattus norvegicus; test: as §6; assay type: ADME, organism-based; conditions: in vivo
How it was run: as §2

[21] = tested on: Canis familiaris; test: as §7; assay type: ADME, organism-based, Canis lupus familiaris; conditions: in vivo
[22] = Tmax in rat at 10 mg/kg, po; assay type: ADME, organism-based; conditions: in vivo
How it was run: as §8

[23] = Tmax in dog at 2 mg/kg, po; assay type: ADME, organism-based, Canis lupus familiaris; conditions: in vivo
How it was run: as §8

[24] = AUC in rat at 10 mg/kg, po; assay type: ADME, organism-based; conditions: in vivo
How it was run: as §8

[25] = AUC in dog at 2 mg/kg, po; assay type: ADME, organism-based, Canis lupus familiaris; conditions: in vivo
How it was run: as §8

[26] = Chemical stability of compound in toluene assessed as racemization at above 100 degC; assay type: physicochemical
How it was run: (§10)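 Racemization kinetics of the atropisomer were examined in neutral media (toluene, water) and basic media (NaOH) with heating above 100 °C.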

[27] = Chemical stability of compound in water assessed as racemization at above 100 degC; assay type: physicochemical; conditions: buffer
How it was run: as §10

[28] = Chemical stability of compound in NaOH assessed as racemization at above 100 degC; assay type: physicochemical
How it was run: as §10

[29] = Chemical stability of compound assessed as racemization in presence of HCL at 37 degC after 24 hrs; assay type: physicochemical; conditions: buffer
How it was run: (§11)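 Racemization of the atropisomer was followed in 10% HCl under two conditions: 37 °C for 24 h and 100 °C for 1 h.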

[30] = Chemical stability of compound assessed as racemization in presence of HCL at 100 degC after 1 hr; assay type: physicochemical; conditions: buffer
How it was run: as §11

[31] = tested on: Canis familiaris; test: as §9; assay type: ADME, organism-based, Canis lupus familiaris; conditions: in vivo
How it was run: as §8

[32] = tested on: Rhesus monkey; test: Drug metabolism in iv dosed monkey assessed as racemization after 1 hr; assay type: ADME, organism-based, Macaca mulatta; conditions: in vivo
How it was run: (§12)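 A related atropisomeric analogue was dosed to preclinical species and checked in vivo for interconversion to the other atropisomer. Monkey iv, 1 h; rat iv, 1 h; dog po, 24 h; mouse po, 12 h.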

[33] = tested on: Canis familiaris; test: Drug metabolism in po dosed dog assessed as racemization after 24 hrs; assay type: ADME, organism-based, Canis lupus familiaris; conditions: in vivo
How it was run: as §12

[34] = tested on: Rattus norvegicus; test: Drug metabolism in iv dosed rat assessed as racemization after 1 hr; assay type: ADME, organism-based; conditions: in vivo
How it was run: as §12

[35] = tested on: Mus musculus; test: Drug metabolism in po dosed mouse assessed as racemization after 12 hrs; assay type: ADME, organism-based; conditions: in vivo
How it was run: as §12

Structure (SMILES)	clearance [1]	CL free [2]	clearance [3]	CL free [4]	Vd [5]	Vd [6]	half-life [7]	half-life [8]	microsomal CLint at 1 µM [9]	microsomal CLint at 1 µM [10]	microsomal CLint at 1 µM [11]	bioavailability [13]	bioavailability [14]	other results
COc1cc(-c2cccc(F)c2)c(Cl)cc1-n1c(=O)ccc2cc(S(=O)(=O)Nc3ccon3)cnc21	–	–	–	–	–	–	–	–	–	–	–	–	–	Stability: Unstable
COc1cc(C(F)(F)F)ccc1N1C(=O)COc2cc(S(=O)(=O)Nc3nccs3)ccc21	–	–	–	–	–	–	–	–	–	–	–	–	–	Stability [15]: Unstable
COc1cc(-c2cccc(OC(F)F)c2)c(F)cc1-n1c(=O)ccc2cc(S(=O)(=O)Nc3ccon3)ccc21	15.2 mL/min/kg	3780 mL/min/kg	0.3 mL/min/kg	43.3 mL/min/kg	2.2 L/kg	0.22 L/kg	1.8 h	11 h	< 5 µL/min/mg	< 5 µL/min/mg	< 5 µL/min/mg	30%	54%	–
COc1cc(-c2cccc(F)c2)c(F)cc1-n1c(=O)ccc2cc(S(=O)(=O)Nc3ccon3)ccc21 (atropisomer P)	–	917 mL/min/kg	–	33 mL/min/kg	–	–	–	–	–	–	–	66%	62%	CL [16]: 3.17 mL/min/kg; CL [17]: 0.075 mL/min/kg; Vdss [18]: 1.8 L/kg; Vdss [19]: 0.14 L/kg; t1/2 [20]: 2.6 h; t1/2 [21]: 4 h; Tmax [22]: 2.7 h; Tmax [23]: 4 h; AUC [24]: 65 µM·h; AUC [25]: 600 µM·h; Stability [26]: Unstable; Stability [27]: Unstable; Stability [28]: Unstable; Stability [29]: Stable; Stability [30]: Stable
COc1cc(-c2cc(OC)c(-n3c(=O)ccc4cc(S(=O)(=O)Nc5ncccn5)ccc43)cc2F)ccc1Cl	8.33 mL/min/kg	1670 mL/min/kg	0.583 mL/min/kg	96.7 mL/min/kg	1.3 L/kg	0.47 L/kg	2.4 h	12 h	12 µL/min/mg	< 5 µL/min/mg	< 5 µL/min/mg	55%	–	F [31]: 157%
COc1cc(-c2ccc(F)c(C)c2)c(F)cc1-n1c(=O)ccc2cc(S(=O)(=O)Nc3ccon3)ccc21	10.2 mL/min/kg	1680 mL/min/kg	0.283 mL/min/kg	56.7 mL/min/kg	1.5 L/kg	0.32 L/kg	1.9 h	14 h	16 µL/min/mg	< 5 µL/min/mg	5 µL/min/mg	67%	116%	Drug metabolism [32]: Metabolite_Notdetected; Drug metabolism [33]: Metabolite_Notdetected; Drug metabolism [34]: Metabolite_Notdetected; Drug metabolism [35]: Metabolite_Notdetected; Stability: Unstable

More lines, main results first:

clearance [1]	CL free [2]	clearance [3]	CL free [4]	Vd [5]	Vd [6]	half-life [7]	half-life [8]	microsomal CLint at 1 µM [9]	microsomal CLint at 1 µM [10]	microsomal CLint at 1 µM [11]	bioavailability [13]	bioavailability [14]	Structure (SMILES)	other results
7 mL/min/kg	883 mL/min/kg	0.167 mL/min/kg	12.8 mL/min/kg	2.5 L/kg	0.47 L/kg	4.6 h	34 h	12 µL/min/mg	< 5 µL/min/mg	5 µL/min/mg	83%	79%	COc1cc(-c2cccc(C(F)(F)F)c2)ccc1-n1c(=O)ccc2cc(S(=O)(=O)Nc3ncccn3)ccc21	Drug uptake [12]: Dose-dependent effect
4 mL/min/kg	667 mL/min/kg	–	–	–	–	–	–	–	–	–	–	–	COc1cc(C(F)(F)F)ccc1N1CCOc2cc(S(=O)(=O)Nc3nccs3)ccc21	–
